Test system: U2OS
Assay: Multiplex assay against U2OS
Assay type: toxicity, cell-based
Settings: human
In short: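 Phenotypes for tubulin, mitochondrial mass and membrane permeability are expressed as per cents of healthy-nucleus cells. Cells were stained live at seeding with Hoechst33342, BioTracker Green Microtubule Cytoskeleton Dye, MitoTracker Red and Annexin V Alexa Fluor 680, then imaged after compound addition on a CQ1 microscope at 37°C and 5% CO2. Machine-learning gating in CellPathfinder separated Hoechst high-intensity objects from normal cells, divided normal cells by nuclear state (healthy, pyknosed, fragmented) and divided pyknosed cells into mitotic or apoptotic.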

[1] = 12 h, 1 µM, compound concentration 1 uM, replicate 1
[2] = 12 h, 1 µM, compound concentration 1 uM, replicate 2
[3] = 12 h, 10 µM, compound concentration 10 uM, replicate 1
[4] = 12 h, 10 µM, compound concentration 10 uM, replicate 2
[5] = 24 h, 1 µM, compound concentration 1 uM, replicate 1
[6] = 24 h, 1 µM, compound concentration 1 uM, replicate 2
[7] = 24 h, 10 µM, compound concentration 10 uM, replicate 1
[8] = 24 h, 10 µM, compound concentration 10 uM, replicate 2
[9] = 48 h, 1 µM, compound concentration 1 uM, replicate 1
[10] = 48 h, 1 µM, compound concentration 1 uM, replicate 2
[11] = 48 h, 10 µM, compound concentration 10 uM, replicate 1
[12] = 48 h, 10 µM, compound concentration 10 uM, replicate 2

CCCn1c(=O)c2[nH]c(-c3cnn(Cc4cccc(C(F)(F)F)c4)c3)nc2n(CC)c1=O [GS 6201]
Population Apoptotic (%) [1]: 28% | Population Fragmented Nuclei (%) [1]: 8% | Population Healthy Nuclei (%) [1]: 78% | Population Hoechst High Intensity Objects (%) [1]: 9% | Population Membrane Permeable-Phenotype (%) [1]: 14% | Population Mitochondria Different-Phenotype (%) [1]: 5% | Population Mitotic Cells (%) [1]: 71% | Population Normal (%) [1]: 90% | Population Pyknosed Nuclei (%) [1]: 13% | Population Tubulin-Different-Phenotype (%) [1]: 14% | Total Cell Count [1]: 1120 | Population Apoptotic (%) [2]: 42% | Population Fragmented Nuclei (%) [2]: 4% | Population Healthy Nuclei (%) [2]: 88% | Population Hoechst High Intensity Objects (%) [2]: 2% | Population Membrane Permeable-Phenotype (%) [2]: 8% | Population Mitochondria Different-Phenotype (%) [2]: 9% | Population Mitotic Cells (%) [2]: 57% | Population Normal (%) [2]: 97% | Population Pyknosed Nuclei (%) [2]: 7% | Population Tubulin-Different-Phenotype (%) [2]: 28% | Total Cell Count [2]: 75 | Population Apoptotic (%) [3]: 35% | Population Fragmented Nuclei (%) [3]: 34% | Population Healthy Nuclei (%) [3]: 52% | Population Hoechst High Intensity Objects (%) [3]: 19% | Population Membrane Permeable-Phenotype (%) [3]: 51% | Population Mitochondria Different-Phenotype (%) [3]: 31% | Population Mitotic Cells (%) [3]: 64% | Population Normal (%) [3]: 80% | Population Pyknosed Nuclei (%) [3]: 12% | Population Tubulin-Different-Phenotype (%) [3]: 82% | Total Cell Count [3]: 118 | Population Apoptotic (%) [4]: 50% | Population Fragmented Nuclei (%) [4]: 17% | Population Healthy Nuclei (%) [4]: 77% | Population Hoechst High Intensity Objects (%) [4]: 5% | Population Membrane Permeable-Phenotype (%) [4]: 3% | Population Mitochondria Different-Phenotype (%) [4]: 20% | Population Mitotic Cells (%) [4]: 50% | Population Normal (%) [4]: 94% | Population Pyknosed Nuclei (%) [4]: 4% | Population Tubulin-Different-Phenotype (%) [4]: 10% | Total Cell Count [4]: 98 | Population Apoptotic (%) [5]: 27% | Population Fragmented Nuclei (%) [5]: 8% | Population Healthy Nuclei (%) [5]: 82% | Population Hoechst High Intensity Objects (%) [5]: 7% | Population Membrane Permeable-Phenotype (%) [5]: 7% | Population Mitochondria Different-Phenotype (%) [5]: 7% | Population Mitotic Cells (%) [5]: 72% | Population Normal (%) [5]: 92% | Population Pyknosed Nuclei (%) [5]: 8% | Population Tubulin-Different-Phenotype (%) [5]: 8% | Total Cell Count [5]: 2066 | Population Apoptotic (%) [6]: 50% | Population Fragmented Nuclei (%) [6]: 5% | Population Healthy Nuclei (%) [6]: 90% | Population Hoechst High Intensity Objects (%) [6]: 4% | Population Membrane Permeable-Phenotype (%) [6]: 2% | Population Mitochondria Different-Phenotype (%) [6]: 10% | Population Mitotic Cells (%) [6]: 50% | Population Normal (%) [6]: 95% | Population Pyknosed Nuclei (%) [6]: 4% | Population Tubulin-Different-Phenotype (%) [6]: 30% | Total Cell Count [6]: 81 | Population Apoptotic (%) [7]: 64% | Population Fragmented Nuclei (%) [7]: 44% | Population Healthy Nuclei (%) [7]: 41% | Population Hoechst High Intensity Objects (%) [7]: 16% | Population Membrane Permeable-Phenotype (%) [7]: 47% | Population Mitochondria Different-Phenotype (%) [7]: 31% | Population Mitotic Cells (%) [7]: 35% | Population Normal (%) [7]: 83% | Population Pyknosed Nuclei (%) [7]: 14% | Population Tubulin-Different-Phenotype (%) [7]: 58% | Total Cell Count [7]: 133 | Population Apoptotic (%) [8]: 50% | Population Fragmented Nuclei (%) [8]: 17% | Population Healthy Nuclei (%) [8]: 72% | Population Hoechst High Intensity Objects (%) [8]: 3% | Population Membrane Permeable-Phenotype (%) [8]: 5% | Population Mitochondria Different-Phenotype (%) [8]: 11% | Population Mitotic Cells (%) [8]: 50% | Population Normal (%) [8]: 96% | Population Pyknosed Nuclei (%) [8]: 10% | Population Tubulin-Different-Phenotype (%) [8]: 9% | Total Cell Count [8]: 139 | Population Apoptotic (%) [9]: 44% | Population Fragmented Nuclei (%) [9]: 8% | Population Healthy Nuclei (%) [9]: 82% | Population Hoechst High Intensity Objects (%) [9]: 1% | Population Membrane Permeable-Phenotype (%) [9]: 3% | Population Mitochondria Different-Phenotype (%) [9]: 11% | Population Mitotic Cells (%) [9]: 55% | Population Normal (%) [9]: 98% | Population Pyknosed Nuclei (%) [9]: 9% | Population Tubulin-Different-Phenotype (%) [9]: 7% | Total Cell Count [9]: 2377 | Population Apoptotic (%) [10]: 41% | Population Fragmented Nuclei (%) [10]: 2% | Population Healthy Nuclei (%) [10]: 91% | Population Membrane Permeable-Phenotype (%) [10]: 1% | Population Mitochondria Different-Phenotype (%) [10]: 13% | Population Mitotic Cells (%) [10]: 58% | Population Pyknosed Nuclei (%) [10]: 5% | Population Tubulin-Different-Phenotype (%) [10]: 35% | Total Cell Count [10]: 110 | Population Apoptotic (%) [11]: 67% | Population Fragmented Nuclei (%) [11]: 51% | Population Healthy Nuclei (%) [11]: 34% | Population Hoechst High Intensity Objects (%) [11]: 13% | Population Membrane Permeable-Phenotype (%) [11]: 50% | Population Mitochondria Different-Phenotype (%) [11]: 29% | Population Mitotic Cells (%) [11]: 32% | Population Normal (%) [11]: 86% | Population Pyknosed Nuclei (%) [11]: 13% | Population Tubulin-Different-Phenotype (%) [11]: 47% | Total Cell Count [11]: 198 | Population Apoptotic (%) [12]: 22% | Population Fragmented Nuclei (%) [12]: 12% | Population Healthy Nuclei (%) [12]: 80% | Population Hoechst High Intensity Objects (%) [12]: 2% | Population Membrane Permeable-Phenotype (%) [12]: 9% | Population Mitochondria Different-Phenotype (%) [12]: 13% | Population Mitotic Cells (%) [12]: 77% | Population Normal (%) [12]: 97% | Population Pyknosed Nuclei (%) [12]: 6% | Population Tubulin-Different-Phenotype (%) [12]: 13% | Total Cell Count [12]: 214

— ChEMBL document CHEMBL4689842, “EUbOPEN Chemogenomics Library wave 1” (2021)
